Experimental data as given in ChEMBL document CHEMBL1128747, “Phosphinic acid analogues of GABA. 1. New potent and selective GABAB agonists” (J Med Chem, 1995).

Legend:
[1] = molecular target: T1, GABA B receptor (Rattus norvegicus, UniProt O88871+Q9Z0U4); test: (§1) Inhibition of [3H]CGP-27492 binding to Gamma-aminobutyric acid type B receptor of rat cortex
Outline: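 Displacement of [3H]CGP27492 from rat cerebral cortex membranes, in triplicate. Nonspecific binding defined with 10 µM (R)-(-)-baclofen. IC50 obtained by computer curve fitting to a single-site model.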

[2] = molecular target: T2, Serotonin 2 (5-HT2) receptor (Homo sapiens) (UniProt P41595+P28223+P28335); test: Inhibition of [3H]ketanserin binding to 5-hydroxytryptamine 2 receptor at 10e-5 M; format: protein assay
[3] = molecular target: Serotonin 3 (5-HT3) receptor (Homo sapiens) (UniProt P46098+A5X5Y0+O95264+Q70Z44+Q8WXA8); test: Inhibition of [3H]- BRL 43 694 binding to 5-hydroxytryptamine 3 receptor at 10e-5 M; format: protein-complex assay
[4] = molecular target: T3, Adrenergic receptor beta (Homo sapiens) (UniProt P08588+P07550+P13945); test: Inhibition of [3H]- DHA binding to Beta adrenergic receptor; format: protein assay; conditions: concentration not given here
[5] = organism: Rattus norvegicus; test: The compound was tested for inhibition of release of [3H]GABA from rat cortical slices after electrical stimulation.; format: functional
[6] = molecular target: Histamine H1 receptor (Homo sapiens) (UniProt P35367); test: Inhibition of [3H]- doxepine binding to histamine 1 receptor at 10e-5 M
Sequence of Histamine H1 receptor (Homo sapiens) (P35367 whole entry): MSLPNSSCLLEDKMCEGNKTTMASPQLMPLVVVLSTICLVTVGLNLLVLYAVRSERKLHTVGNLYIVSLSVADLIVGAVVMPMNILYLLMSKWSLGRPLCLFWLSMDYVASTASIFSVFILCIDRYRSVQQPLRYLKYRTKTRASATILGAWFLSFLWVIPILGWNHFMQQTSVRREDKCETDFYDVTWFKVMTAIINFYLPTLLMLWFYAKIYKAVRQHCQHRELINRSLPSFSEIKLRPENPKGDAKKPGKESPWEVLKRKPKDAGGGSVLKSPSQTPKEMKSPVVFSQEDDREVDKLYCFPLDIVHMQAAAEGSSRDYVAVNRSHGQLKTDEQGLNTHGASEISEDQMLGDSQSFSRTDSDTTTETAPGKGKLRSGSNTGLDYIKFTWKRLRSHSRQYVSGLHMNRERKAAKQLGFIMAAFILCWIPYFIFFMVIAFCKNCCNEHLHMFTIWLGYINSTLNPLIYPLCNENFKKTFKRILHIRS

[7] = molecular target: Adrenergic receptor alpha-1 (Homo sapiens) (UniProt P35348+P25100+P35368); test: Inhibition [3H]- prazosin binding to Alpha-1 adrenergic receptor at 10e-5 M; format: protein assay
[8] = molecular target: T4, GABA-A receptor; anion channel (Homo sapiens) (UniProt P14867+P47870+P18507+P28472+P48169+Q99928+Q9UN88+P34903+O00591+O14764+Q8N1C3+P18505+P78334+P47869+P31644+Q16445); test: Inhibition of [3H]- flunitrazepam binding to GABA-A benzodiazepine receptor at 10e-5 M; format: protein-complex assay
[9] = Inhibition of [3H]- 5-HT binding to 5-hydroxytryptamine 1 receptor at 10e-5 M
[10] = The compound was tested for blockade of the monosynaptic reflexes in the hemisected neonatal spinal cord; format: functional, Rattus norvegicus
[11] = molecular target: Mu-type opioid receptor (Homo sapiens) (UniProt P35372); test: Inhibition of [3H]- naloxone binding to mu-opiate receptor at 10e-5 M
Sequence of Mu-type opioid receptor (Homo sapiens) (P35372 whole entry): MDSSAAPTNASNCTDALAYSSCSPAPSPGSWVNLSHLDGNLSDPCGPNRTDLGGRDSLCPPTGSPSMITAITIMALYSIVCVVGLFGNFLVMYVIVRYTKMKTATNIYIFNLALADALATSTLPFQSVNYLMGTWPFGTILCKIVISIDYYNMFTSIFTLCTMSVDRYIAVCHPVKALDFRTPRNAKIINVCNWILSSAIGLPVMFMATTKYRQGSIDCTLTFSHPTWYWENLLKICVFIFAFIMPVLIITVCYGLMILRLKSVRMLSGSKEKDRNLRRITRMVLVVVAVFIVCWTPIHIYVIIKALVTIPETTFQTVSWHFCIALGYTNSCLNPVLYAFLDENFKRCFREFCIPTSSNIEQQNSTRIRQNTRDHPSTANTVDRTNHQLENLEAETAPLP

[12] = molecular target: T5, Adenosine receptor A1 (Homo sapiens) (UniProt P30542); test: Inhibition of [3H]- N-6-CA binding to Adenosine A1 receptor at 10e-5 M
T5 sequence (whole entry): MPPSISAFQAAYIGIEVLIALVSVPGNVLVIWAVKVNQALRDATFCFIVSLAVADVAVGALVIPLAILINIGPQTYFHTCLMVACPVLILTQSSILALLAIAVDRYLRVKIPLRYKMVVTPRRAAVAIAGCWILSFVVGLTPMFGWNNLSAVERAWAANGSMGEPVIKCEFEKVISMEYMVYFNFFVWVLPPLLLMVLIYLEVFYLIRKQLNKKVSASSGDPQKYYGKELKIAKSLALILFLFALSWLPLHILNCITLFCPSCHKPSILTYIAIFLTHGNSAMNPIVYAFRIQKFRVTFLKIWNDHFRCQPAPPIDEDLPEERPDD

[13] = molecular target: Substance-P receptor (Homo sapiens) (UniProt P25103); test: Inhibition of [3H]-substance P binding to Tachykinin receptor 1 at 10e-5 M
[14] = molecular target: Muscarinic acetylcholine receptor (Homo sapiens) (UniProt P20309+P08173+P11229+P08172+P08912); test: Inhibition of [3H]CMD binding to muscarinic ACh receptor at 10e-5 M; format: protein assay
[15] = test system: Rattus norvegicus; test: Deterioration of rotarod performance of rats 1-2 hour after subcutaneous administration of compound; format: functional, organism-based
[16] = test system: Rattus norvegicus; test: Deterioration of rotarod performance of rats 0.5-1 hour after subcutaneous administration of compound; format: functional, organism-based
Outline: (§2)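 Male Sprague-Dawley rats (120-140 g), eight per dose. Compound is dissolved in water and given orally (5 mL/kg) or subcutaneously into the neck (2 mL/kg). Rats are pre-trained to stay 300 s on an 11 rpm, 6 cm cylinder. Time on the rod (maximum 300 s) is recorded at 0.5-1 h after sc or 1.5-2 h after po dosing. EC50 is the dose in µmol/kg at which 50% fall off within ≤150 s, estimated by Probit.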

[17] = molecular target: T4, GABA-A receptor; anion channel (Homo sapiens); test: Inhibition of [3H]- muscimol binding to Gamma-aminobutyric acid A (GABA-A) receptor at 10e-5 M; format: protein-complex assay
[18] = molecular target: Adrenergic receptor alpha-2 (Homo sapiens) (UniProt P08913+P18825+P18089); test: Inhibition of [3H]- clonidine binding to Alpha-2 adrenergic receptor at 10e-5 M; format: protein assay
[19] = test system: GABA-A receptor; anion channel; test: Inhibition of [3H]muscimol binding to GABA-A receptor of rat cortex; format: tissue-based
[20] = molecular target: T2, Serotonin 2 (5-HT2) receptor (Homo sapiens); test: Ketanserin binding to 5-hydroxytryptamine 2 receptor at 10e-5 M; format: protein assay
[21] = test system: Rattus norvegicus; test: Deterioration of rotarod performance of rats 1-2 hour after peroral administration of compound; format: functional, organism-based; outline: as §2
[22] = molecular target: T6, GABA-B receptor (Homo sapiens, UniProt O75899+Q9UBS5); test: Inhibition of [3H]baclofen binding to Gamma-aminobutyric acid type B receptor of cat cerebellum; format: tissue-based, Felis catus; conditions: target entry is the homologue from another species
T6 sequence (Q9UBS5 whole entry): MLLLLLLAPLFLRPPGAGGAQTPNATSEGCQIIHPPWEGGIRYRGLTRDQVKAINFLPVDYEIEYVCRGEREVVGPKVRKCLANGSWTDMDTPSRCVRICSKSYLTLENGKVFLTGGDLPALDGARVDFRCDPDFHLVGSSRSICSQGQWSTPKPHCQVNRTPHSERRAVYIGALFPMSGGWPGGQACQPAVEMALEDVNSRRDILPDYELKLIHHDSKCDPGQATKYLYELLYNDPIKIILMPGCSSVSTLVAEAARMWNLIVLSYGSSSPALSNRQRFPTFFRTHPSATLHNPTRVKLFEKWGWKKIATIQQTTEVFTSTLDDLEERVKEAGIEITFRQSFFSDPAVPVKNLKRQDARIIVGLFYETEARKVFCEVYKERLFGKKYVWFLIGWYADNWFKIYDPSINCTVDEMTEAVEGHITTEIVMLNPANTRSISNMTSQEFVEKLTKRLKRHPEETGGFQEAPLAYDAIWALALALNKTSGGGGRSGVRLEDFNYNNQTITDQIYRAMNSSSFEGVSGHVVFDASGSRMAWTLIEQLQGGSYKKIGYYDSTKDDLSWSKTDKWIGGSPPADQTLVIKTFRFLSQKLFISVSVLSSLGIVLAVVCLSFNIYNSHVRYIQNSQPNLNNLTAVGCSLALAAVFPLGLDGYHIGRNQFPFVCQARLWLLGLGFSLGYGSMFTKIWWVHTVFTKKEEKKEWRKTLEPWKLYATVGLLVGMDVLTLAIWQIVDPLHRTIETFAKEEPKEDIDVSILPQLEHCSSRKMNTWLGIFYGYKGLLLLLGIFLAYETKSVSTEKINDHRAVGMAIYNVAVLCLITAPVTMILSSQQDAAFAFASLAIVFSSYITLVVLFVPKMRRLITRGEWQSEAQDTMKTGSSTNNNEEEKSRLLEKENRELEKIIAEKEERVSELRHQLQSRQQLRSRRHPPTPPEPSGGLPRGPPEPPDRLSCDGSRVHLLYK
T6 sequence (O75899 whole entry): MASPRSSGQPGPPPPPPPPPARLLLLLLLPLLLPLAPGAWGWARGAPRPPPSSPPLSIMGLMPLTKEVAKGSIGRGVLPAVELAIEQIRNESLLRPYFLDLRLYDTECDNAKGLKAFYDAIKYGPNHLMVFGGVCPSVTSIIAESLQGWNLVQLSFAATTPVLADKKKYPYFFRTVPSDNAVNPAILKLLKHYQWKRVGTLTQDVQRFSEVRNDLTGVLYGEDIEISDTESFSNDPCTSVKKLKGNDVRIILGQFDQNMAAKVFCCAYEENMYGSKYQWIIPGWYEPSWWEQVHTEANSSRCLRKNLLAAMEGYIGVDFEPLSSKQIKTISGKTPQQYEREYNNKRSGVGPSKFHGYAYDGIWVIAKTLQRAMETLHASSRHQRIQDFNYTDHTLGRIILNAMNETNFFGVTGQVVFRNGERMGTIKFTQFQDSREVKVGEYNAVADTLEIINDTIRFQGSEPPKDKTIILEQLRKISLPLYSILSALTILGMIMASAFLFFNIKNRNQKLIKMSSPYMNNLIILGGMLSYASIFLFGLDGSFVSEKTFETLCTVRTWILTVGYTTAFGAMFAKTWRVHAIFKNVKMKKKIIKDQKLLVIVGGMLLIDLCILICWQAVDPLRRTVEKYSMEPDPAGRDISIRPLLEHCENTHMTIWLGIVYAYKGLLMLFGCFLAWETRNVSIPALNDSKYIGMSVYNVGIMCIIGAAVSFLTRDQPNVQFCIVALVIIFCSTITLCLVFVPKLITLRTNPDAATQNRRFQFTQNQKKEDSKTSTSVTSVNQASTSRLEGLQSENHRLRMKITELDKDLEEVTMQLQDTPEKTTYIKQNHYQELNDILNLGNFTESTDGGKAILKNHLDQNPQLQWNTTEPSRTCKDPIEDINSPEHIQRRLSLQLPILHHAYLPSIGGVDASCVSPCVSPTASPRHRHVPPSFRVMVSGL
Outline: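 Cat cerebellar synaptosomal membranes (200-300 µg protein), prepared by sucrose density gradient, lysis, freezing and repeated washes. […] Stopped by centrifugation and pellet counted. Run in triplicate. Nonspecific binding with 10 µM (R)-(-)-baclofen. IC50 from single-site curve fit.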

[23] = molecular target: T6, GABA-B receptor; test: Inhibition of [3H]CGP-27492 binding to cat Gamma-aminobutyric acid type B receptor; format: protein-complex assay, Felis catus; conditions: target entry is the homologue from another species
[24] = test system: Rattus norvegicus; test: Deterioration of rotarod performance of rats 1.2 hour after subcutaneous administration of compound; format: functional, organism-based
[25] = molecular target: GABA-B receptor (Homo sapiens) (UniProt Q9UBS5+O75899); test: Inhibition of [3H]baclofen binding to Gamma-aminobutyric acid type B receptor of cat cerebellum at 10e-5 M; format: tissue-based; conditions: Felis catus, target entry is the homologue from another species
[26] = molecular target: T3, Adrenergic receptor beta (Homo sapiens); test: Inhibition of [3H]- DHA binding to Beta adrenergic receptor at 10e-5 M; format: protein assay
[27] = molecular target: T6, GABA-B receptor; test: Inhibition of [3H]-baclofen binding to Gamma-aminobutyric acid type B receptor of cat cerebellum; format: tissue-based, Felis catus; conditions: target entry is the homologue from another species
[28] = molecular target: T1, GABA B receptor; test: as §1; remark: listed apart in the source

T1 sequence (Q9Z0U4 whole entry): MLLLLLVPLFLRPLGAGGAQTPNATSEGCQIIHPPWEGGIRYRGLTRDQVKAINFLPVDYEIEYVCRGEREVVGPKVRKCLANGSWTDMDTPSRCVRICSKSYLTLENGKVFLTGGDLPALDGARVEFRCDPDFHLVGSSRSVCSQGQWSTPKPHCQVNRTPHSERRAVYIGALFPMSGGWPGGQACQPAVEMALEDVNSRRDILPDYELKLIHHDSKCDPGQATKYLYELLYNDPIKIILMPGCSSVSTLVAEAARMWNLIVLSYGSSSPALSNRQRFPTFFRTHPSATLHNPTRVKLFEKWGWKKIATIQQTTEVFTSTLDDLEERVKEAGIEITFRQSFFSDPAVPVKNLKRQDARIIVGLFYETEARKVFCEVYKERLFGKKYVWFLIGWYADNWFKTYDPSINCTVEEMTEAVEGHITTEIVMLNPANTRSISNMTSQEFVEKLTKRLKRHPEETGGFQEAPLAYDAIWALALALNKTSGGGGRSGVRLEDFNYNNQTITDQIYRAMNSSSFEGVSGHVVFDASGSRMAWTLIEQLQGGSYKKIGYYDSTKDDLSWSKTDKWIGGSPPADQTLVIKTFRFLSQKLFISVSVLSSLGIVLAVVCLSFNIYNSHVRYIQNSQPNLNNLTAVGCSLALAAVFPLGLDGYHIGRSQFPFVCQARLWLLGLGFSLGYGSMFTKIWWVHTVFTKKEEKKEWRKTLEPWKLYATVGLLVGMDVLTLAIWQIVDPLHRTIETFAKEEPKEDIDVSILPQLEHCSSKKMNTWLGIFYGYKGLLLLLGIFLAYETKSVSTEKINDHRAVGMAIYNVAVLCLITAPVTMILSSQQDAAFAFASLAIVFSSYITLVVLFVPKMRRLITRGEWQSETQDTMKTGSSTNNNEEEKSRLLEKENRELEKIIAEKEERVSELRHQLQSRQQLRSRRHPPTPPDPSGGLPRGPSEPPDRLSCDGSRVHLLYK
T1 sequence (O88871 whole entry): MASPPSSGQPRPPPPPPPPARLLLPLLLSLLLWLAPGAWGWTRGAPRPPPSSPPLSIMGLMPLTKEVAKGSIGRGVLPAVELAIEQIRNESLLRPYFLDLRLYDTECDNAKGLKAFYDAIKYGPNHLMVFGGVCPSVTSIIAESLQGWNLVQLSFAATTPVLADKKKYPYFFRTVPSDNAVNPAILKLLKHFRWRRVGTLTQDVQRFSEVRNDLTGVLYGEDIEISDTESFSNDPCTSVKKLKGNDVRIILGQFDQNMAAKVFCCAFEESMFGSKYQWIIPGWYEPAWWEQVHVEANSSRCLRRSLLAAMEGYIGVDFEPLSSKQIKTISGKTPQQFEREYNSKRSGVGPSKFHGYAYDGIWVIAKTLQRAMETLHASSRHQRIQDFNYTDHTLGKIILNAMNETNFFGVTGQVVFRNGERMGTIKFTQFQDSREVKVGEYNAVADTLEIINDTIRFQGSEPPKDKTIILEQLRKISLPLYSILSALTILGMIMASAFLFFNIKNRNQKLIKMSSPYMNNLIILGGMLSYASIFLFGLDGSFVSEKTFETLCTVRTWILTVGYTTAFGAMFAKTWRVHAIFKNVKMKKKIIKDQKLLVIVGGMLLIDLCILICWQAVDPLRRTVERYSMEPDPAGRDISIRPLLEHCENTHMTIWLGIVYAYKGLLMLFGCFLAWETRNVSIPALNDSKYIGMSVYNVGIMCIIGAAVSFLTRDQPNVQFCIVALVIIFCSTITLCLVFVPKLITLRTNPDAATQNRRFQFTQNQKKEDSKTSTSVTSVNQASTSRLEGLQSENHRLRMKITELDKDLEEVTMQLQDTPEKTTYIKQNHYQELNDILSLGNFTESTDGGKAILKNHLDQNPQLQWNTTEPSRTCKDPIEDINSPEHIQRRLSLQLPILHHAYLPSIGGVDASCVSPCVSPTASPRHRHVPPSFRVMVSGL

CP(=O)(O)C(O)CCN (centres undefined)
IC50 [1]: 1.16 µM

CP(=O)(O)C[C@@H](O)CN
inhibition [2]: 36% | inhibition [3]: 0% | inhibition [4]: 9% | IC50 [5]: 0.4 µM | inhibition [6]: 22% | inhibition [7]: 0% | inhibition [8]: 0% | inhibition [9]: 7% | IC50 [1]: 0.045 µM | IC50 [10]: 0.161 µM | inhibition [11]: 0% | inhibition [12]: 16% | inhibition [13]: 7% | inhibition [14]: 0% | EC50 [15]: 36 µM/kg | EC50 [16]: 2 µM/kg | inhibition [17]: 0% | inhibition [18]: 0%

CP(=O)(O)CCCN
inhibition [3]: 0% | IC50 [19]: Not Active | inhibition [4]: 0% | IC50 [5]: 0.45 µM | inhibition [6]: 30% | inhibition [7]: 6% | inhibition [8]: 0% | inhibition [9]: 46% | IC50 [10]: 0.05 µM | inhibition [11]: 0% | inhibition [12]: 6% | inhibition [13]: 2% | inhibition [14]: 0% | inhibition [20]: 0% | EC50 [16]: 2 µM/kg | inhibition [17]: 0% | inhibition [18]: 9%

CP(=O)(O)C[C@H](O)CN
IC50 [5]: 0.6 µM | IC50 [1]: 0.152 µM | IC50 [10]: 0.425 µM | EC50 [15]: 135 µM/kg | EC50 [16]: 13 µM/kg

NCCCP(=O)(O)O
IC50 [1]: 6.81 µM

CP(=O)(O)/C=C\CN
IC50 [1]: 16.6 µM

NCCCP(=O)(O)C(F)F
IC50 [5]: 10.6 µM | IC50 [1]: 0.089 µM | EC50 [16]: 22 µM/kg

NCC(O)CP(=O)(O)C(F)F (centres undefined)
IC50 [1]: 0.213 µM

NC[C@@H](CC(=O)O)c1ccc(Cl)cc1
IC50 ([19]; read-out: IC50): 1560 µM | IC50 [5]: 213 µM | EC50 [21]: > 200 µM/kg | EC50 [16]: > 200 µM/kg

CCC(CCN)P(C)(=O)O (centres undefined)
IC50 [1]: 18.5 µM

NCC(C[PH](=O)O)c1ccc(Cl)cc1 (centres undefined)
IC50 [22]: 0.039 µM | EC50 [16]: 19 µM/kg

CP(=O)(O)CC(O)CN (centres undefined)
IC50 [1]: 0.077 µM | IC50 [23]: 0.029 µM

NCC(C[PH](=O)O)c1ccc(F)cc1 (centres undefined)
IC50 [22]: 0.36 µM

CP(=O)(O)/C=C/CN
IC50 [1]: 0.665 µM

CP(=O)(O)C(CCN)C(F)(F)F (centres undefined)
IC50 [1]: 67.6 µM

NCC(CC(=O)O)c1ccc(Cl)cc1 (racemic) [BACLOFEN]
IC50 ([19]; read-out: IC50): 1050 µM | EC50 [15]: 52 µM/kg | EC50 [16]: 24 µM/kg

NCC(C[PH](=O)O)c1ccccc1 (centres undefined)
IC50 [22]: 0.88 µM

NC[C@H](CC(=O)O)c1ccc(Cl)cc1 [ARBACLOFEN]
EC50 [24]: 16 µM/kg | IC50 ([19]; read-out: IC50): 964 µM | IC50 [5]: 0.33 µM | IC50 [10]: 0.325 µM | EC50 [16]: 9 µM/kg

NCCC(c1ccccc1)[PH](=O)O (centres undefined)
inhibition [25]: 10%

CC(CCN)P(C)(=O)O (centres undefined)
IC50 [1]: 0.14 µM | IC50 [23]: 0.166 µM

NCCC[PH](=O)O
inhibition [2]: 0% | IC50 ([19]; read-out: IC50): 1.7 µM | inhibition [26]: 0% | IC50 [5]: 0.106 µM | inhibition [6]: 0% | inhibition [7]: 16% | inhibition [8]: 24% | inhibition [9]: 13% | IC50 [27]: 0.0024 µM | IC50 [10]: 60 µM | inhibition [11]: 0% | inhibition [12]: 2% | inhibition [13]: 9% | inhibition [14]: 27% | IC50 [28]: 0.0054 µM | EC50 [16]: > 813 µM/kg | inhibition [17]: 65%

NCC(O)C[PH](=O)O (centres undefined)
IC50 [27]: 0.018 µM

NCC(O)(C[PH](=O)O)c1ccc(Cl)cc1 (centres undefined)
IC50 [1]: 0.065 µM

CCP(=O)(O)CCCN
IC50 [19]: Not Active | IC50 [27]: 1.35 µM | IC50 [28]: 1.98 µM

NCCCP(=O)(O)CO
IC50 [1]: 1.05 µM
